Assay results as given in ChEMBL document CHEMBL2157949 (J Med Chem, 2012).

tested on: not listed separately; assay: Growth inhibition of Chinese hamster PC43-10 cells expressing reduced folate carrier incubated for 96 hrs by CellTiter-blue cell viability assay; format: functional, cell-based; settings: Cricetulus griseus, PC43-10, 96 h

Structure (SMILES)	IC50
Nc1nc2[nH]c(CCC#Cc3ccsc3C(=O)N[C@@H](CCC(=O)O)C(=O)O)cc2c(=O)[nH]1	> 1000 nM
Nc1nc2[nH]c(CCC#Cc3cc(C(=O)N[C@@H](CCC(=O)O)C(=O)O)cs3)cc2c(=O)[nH]1	> 1000 nM

tested on: R2; assay: Growth inhibition of Chinese hamster R2 cells expressing empty vector control incubated for 96 hrs by CellTiter-blue cell viability assay; settings: Cricetulus griseus, R2, 96 h

Structure (SMILES)	IC50
Nc1nc2[nH]c(CCC#Cc3ccsc3C(=O)N[C@@H](CCC(=O)O)C(=O)O)cc2c(=O)[nH]1	> 1000 nM
Nc1nc2[nH]c(CCC#Cc3cc(C(=O)N[C@@H](CCC(=O)O)C(=O)O)cs3)cc2c(=O)[nH]1	> 1000 nM

tested on: R2; assay: Growth inhibition of Chinese hamster R2 cells deficient in reduced folate carrier and human folate receptor alpha incubated for 96 hrs by CellTiter-blue cell viability assay; format: cell-based, Cricetulus griseus; settings: R2, 96 h

Structure (SMILES)	IC50
Nc1nc2[nH]c(CCC#Cc3ccsc3C(=O)N[C@@H](CCC(=O)O)C(=O)O)cc2c(=O)[nH]1	> 1000 nM
Nc1nc2[nH]c(CCC#Cc3cc(C(=O)N[C@@H](CCC(=O)O)C(=O)O)cs3)cc2c(=O)[nH]1	> 1000 nM

tested on: not listed separately; assay: Growth inhibition of Chinese hamster RT16 cells expressing human folate receptor alpha incubated for 96 hrs in presence of folic acid by CellTiter-blue cell viability assay; format: functional, cell-based; settings: Cricetulus griseus, RT16, 96 h

Structure (SMILES)	IC50
Nc1nc2[nH]c(CCC#Cc3ccsc3C(=O)N[C@@H](CCC(=O)O)C(=O)O)cc2c(=O)[nH]1	> 1000 nM
Nc1nc2[nH]c(CCC#Cc3cc(C(=O)N[C@@H](CCC(=O)O)C(=O)O)cs3)cc2c(=O)[nH]1	> 1000 nM

tested on: KB; assay: Growth inhibition of human KB cells endogenously expressing RFC/FRalpha/PCFT in presence of folic acid incubated for 96 hrs by CellTiter-blue cell viability assay; format: functional, cell-based; settings: not given

IC50	Structure (SMILES)
> 1000 nM	Nc1nc2[nH]c(CCC#Cc3ccsc3C(=O)N[C@@H](CCC(=O)O)C(=O)O)cc2c(=O)[nH]1
> 1000 nM	Nc1nc2[nH]c(CCC#Cc3cc(C(=O)N[C@@H](CCC(=O)O)C(=O)O)cs3)cc2c(=O)[nH]1

tested on: IGROV-1; assay: Growth inhibition of human IGROV1 cells endogenously expressing RFC/FRalpha/PCFT in presence of folic acid incubated for 96 hrs by CellTiter-blue cell viability assay; format: functional, cell-based; settings: IGROV-1, 96 h

Structure (SMILES)	IC50
Nc1nc2[nH]c(CCC#Cc3cc(C(=O)N[C@@H](CCC(=O)O)C(=O)O)cs3)cc2c(=O)[nH]1	> 1000 nM

tested on: not listed separately; assay: Growth inhibition of Chinese hamster RT16 cells expressing human folate receptor alpha incubated for 96 hrs by CellTiter-blue cell viability assay; format: functional, cell-based; settings: Cricetulus griseus, RT16, 96 h

Structure (SMILES)	IC50
Nc1nc2[nH]c(CCC#Cc3ccsc3C(=O)N[C@@H](CCC(=O)O)C(=O)O)cc2c(=O)[nH]1	> 1000 nM
Nc1nc2[nH]c(CCC#Cc3cc(C(=O)N[C@@H](CCC(=O)O)C(=O)O)cs3)cc2c(=O)[nH]1	8.26 nM

tested on: R2; assay: Growth inhibition of Chinese hamster R2 cells expressing human PCFT incubated for 96 hrs by CellTiter-blue cell viability assay; format: functional, cell-based, Cricetulus griseus; settings: R2, 96 h
In short: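 R2/hPCFT4 CHO cells maintained beforehand in folate-free RPMI 1640 with dialyzed FBS, 25 nM LCV and G418. Assay: ~2500–5000 cells/well in folate-free RPMI 1640 (pH 7.2) with 25 nM LCV, 10% dialyzed FBS, antibiotics and L-glutamine, over a range of drug concentrations.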

Structure (SMILES)	IC50
Nc1nc2[nH]c(CCC#Cc3ccsc3C(=O)N[C@@H](CCC(=O)O)C(=O)O)cc2c(=O)[nH]1	> 1000 nM
Nc1nc2[nH]c(CCC#Cc3cc(C(=O)N[C@@H](CCC(=O)O)C(=O)O)cs3)cc2c(=O)[nH]1	> 1000 nM

tested on: KB; assay: Growth inhibition of human KB cells endogenously expressing RFC/FRalpha/PCFT incubated for 96 hrs by CellTiter-blue cell viability assay; format: functional, cell-based; settings: not given

IC50	Structure (SMILES)
> 1000 nM	Nc1nc2[nH]c(CCC#Cc3ccsc3C(=O)N[C@@H](CCC(=O)O)C(=O)O)cc2c(=O)[nH]1
> 1000 nM	Nc1nc2[nH]c(CCC#Cc3cc(C(=O)N[C@@H](CCC(=O)O)C(=O)O)cs3)cc2c(=O)[nH]1

tested on: IGROV-1; assay: Growth inhibition of human IGROV1 cells endogenously expressing RFC/FRalpha/PCFT incubated for 96 hrs by CellTiter-blue cell viability assay; format: functional, cell-based; settings: IGROV-1, 96 h

Structure (SMILES)	IC50
Nc1nc2[nH]c(CCC#Cc3cc(C(=O)N[C@@H](CCC(=O)O)C(=O)O)cs3)cc2c(=O)[nH]1	> 1000 nM
